# UBC13 inh: inhibitors of human UBC13 polyubiquitin chain formation | P61088 | TR-FRET | inhibition, % at 20 µM | actives 0.47% (n = 330,000); in the data active = inhibition above about 45%, passing the limit was not always enough
# Target sequence (P61088 whole entry, looked up): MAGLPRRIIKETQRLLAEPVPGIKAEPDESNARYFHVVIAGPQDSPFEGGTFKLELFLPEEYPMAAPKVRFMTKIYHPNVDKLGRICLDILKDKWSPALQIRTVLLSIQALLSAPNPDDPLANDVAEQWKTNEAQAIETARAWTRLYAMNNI
# Apaf-1 inh: inhibitors of human Apaf-1 apoptosome; reconstituted apoptosome caspase-3 activity, DEVD-Rh110 fluorescence; inhibition, % at 20 µM; actives 0.71% (n = 330,000); AID 489030; active = inhibition of at least 40% at 20 µM;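 note: plate controls were DMSO wells for no effect and DEVD-CHO caspase inhibitor wells for full effect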
#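 Assay system: Apoptosome proteins | Medium: pH 7.5 Hepes buffer with CHAPS, BSA, DTT | Also added: Cytochrome c and DEVD-Rh110 substrate | Times: 30 min plus 50 min, RT | Detection: Rhodamine 110 fluorescence at Ex 480/Em 540 nm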
# UBC9 SUMO inh: inhibitors of human SUMOylation (UBC9). P63279. HTRF SUMOylation assay, SAE1/SAE2 + UBC9, in vitro. inhibition, % at 35 µM. actives 0.36% (n = 290,000). AID 2006; in the data active = inhibition above about 50%, passing the limit was not always enough
# Target sequence (P63279 whole entry, looked up): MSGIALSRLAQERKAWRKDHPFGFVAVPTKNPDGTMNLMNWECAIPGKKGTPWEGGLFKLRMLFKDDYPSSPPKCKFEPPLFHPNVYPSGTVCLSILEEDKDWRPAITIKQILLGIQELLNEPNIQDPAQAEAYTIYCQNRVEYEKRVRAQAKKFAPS
# GSTO1 counter: GSTO1 inhibition, counter-screen for RBBP9 inhibitors | recombinant GSTO1, activity-based probe fluorescence polarization | inhibition, % at 5.96 µM | actives 1.1% (n = 300,000) | AID 1974;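 active = inhibition above the campaign mean inhibition plus 3 SD, cut at about 35% in these data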;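 note: 0% = GSTO1-1 with DMSO and 100% = wells lacking GSTO1-1 enzyme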
# Target sequence (P78417 whole entry, looked up): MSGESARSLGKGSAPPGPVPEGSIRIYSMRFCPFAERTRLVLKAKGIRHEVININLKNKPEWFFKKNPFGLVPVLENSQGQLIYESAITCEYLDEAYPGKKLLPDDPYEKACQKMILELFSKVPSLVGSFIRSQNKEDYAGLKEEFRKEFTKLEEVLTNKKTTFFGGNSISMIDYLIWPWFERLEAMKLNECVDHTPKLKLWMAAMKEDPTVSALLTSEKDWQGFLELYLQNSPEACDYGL
# PAD4 FP inh: inhibitors of human PAD4. recombinant PAD4, RCA probe fluorescence polarization. actives 0.41% (n = 330,000). inhibition, % at 6.36 µM;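 active = percent inhibition above a cutoff equal to the mean of all tested compounds plus 3 SD, cut at about 15% in these data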;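 note: 0% = PAD4 with RCA probe and DMSO and 100% = probe without PAD4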
# Rin1-Abl PPI inh: inhibitors of human Rin1-Abl protein interaction; actives 0.4% (n = 360,000); inhibition, % at 7.35 µM; AID 588664; TR-FRET Rin1/Abl binding, biochemical; P00519+Q13671; in the data active = inhibition above about 5%, passing the limit was not always enough
# Apaf-1 inh conf2: Apaf-1 inhibition, single-dose confirmed; shares compounds with Apaf-1 inh; reconstituted apoptosome, caspase-3 DEVD-Rh110 fluorescence; inhibition, % at 20 µM; actives 25% (n = 1,800);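 active = mean inhibition of at least 40% at 20 µM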;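 note: plate controls were DMSO wells for no effect and DEVD-CHO caspase inhibitor control wells for full effect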
# Rh110 quench: interferes with Rh110 fluorescence, flagging false Apaf-1 inhibitors; shares compounds with Apaf-1 inh; Rh110 fluorescence interference, quenched caspase reaction; activation (fluorescence interference), % at 20 µM; 1,800 tested, under 10 active; AID 504615;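 active = signal rise of 40% or more at 20 µM, treated as a fluorescence artifact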
# Fluor interf inh: Apaf-1 inhibitor counter-screen fluorescence artifact | shares compounds with Apaf-1 inh | fluorescence interference counterscreen, Apaf-1 assay format | IC50, µM | 460 tested, under 10 active | AID 588538; call rule not given here
# Rin1 Abl conf: confirmation of inhibitors of human Rin1-Abl interaction. shares compounds with Rin1-Abl PPI inh. TR-FRET Rin1-Abl binding, purified proteins. inhibition, % at 7.35 µM. actives 49% (n = 1,300). AID 602124
# GFP quencher: GFP fluorescence interference artifact; shares compounds with Rin1-Abl PPI inh; inhibitors/quenchers counterscreen; inhibition, % at 6.75 µM; actives 8.5% (n = 1,300); AID 602125;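 note: ABL1-eGFP fusion protein alone without its partner RIN1-SBP; 0% = protein with vehicle and 100% = wells lacking protein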
# GFP quench dose: GFP fluorescence interference dose response. shares compounds with Rin1-Abl PPI inh. GFP fluorescence interference/quenching counterscreen. IC50, µM. 230 tested, under 10 active. AID 602182; call rule not given here;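 note: ABL1-eGFP fusion protein alone without its RIN1 binding partner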
# * = called active by the depositor; . = not tested or not shown. Most compounds without a hit are left out; they make up all but 2.2% or so of the library. Cut-off read from the data, not from the text of the source, unless noted: active = inhibition above about 6.5%; inactive = the rest.
SMILES,UBC13 inh,Apaf-1 inh,UBC9 SUMO inh,GSTO1 counter,PAD4 FP inh,Rin1-Abl PPI inh,Apaf-1 inh conf2,Rh110 quench,others
CCN1CCN(c2ccc(S(=O)(=O)N3CCCCC3)cc2NC(=O)COc2ccc(Cl)c(C)c2)CC1,9.8,44.7*,-10.4,-7.9,5.1,-0.2,11.1,3.6,
O=C(O)c1ccc2[nH]c3c(c2c1)CSCC3,17.1,-7.8,10.7,17.0,0.8,0.8,.,.,
CCN(CC(=O)NCc1cccs1)C(=O)/C=C/c1cc(Br)ccc1OC(F)F,13.4,6.3,.,.,-1.9,-4.6,.,.,
CCCN(CC(=O)Nc1ccccc1OC)C(=O)c1cc(-c2cccs2)nn1-c1ccccc1,-3.2,25.2,.,1.6,3.6,5.5,.,.,
CC1(OC(=O)CCc2ccccc2)C(=O)C=C2C=C(c3ccc(C#N)cc3)N(CC3CC3)C=C2C1=O (configuration not stated),-50.0,20.1,3.1,11.5,-9.1,0.8,.,.,
COc1ccc(C(CNC(=O)c2cccc(S(=O)(=O)N(C)c3ccccc3)c2)N2CCCC2)cc1 (configuration not stated),9.7,43.5*,.,.,-3.5,0.1,19.2,6.8,
CN(C)CCN(C(=O)c1ccc(S(=O)(=O)N2CCCC2)cc1)c1nc2ccc(Br)cc2s1,11.1,2.3,26.4,3.2,5.6,0.8,.,.,
CC12CCC3c4ccccc4CCC3(CO1)C2 (configuration not stated),.,.,.,.,.,0.4,.,.,
Cc1nc(N)ncc1CCC1OCCO1,.,.,.,.,.,-0.3,.,.,
COc1ccc([C@H]2N[C@]3(CCCN(Cc4cccn4C)C3=O)[C@H]3C(=O)N(Cc4ccccc4)C(=O)[C@@H]23)cc1,.,.,.,.,.,-2.3,.,.,
CC(Oc1cccc(Cl)c1)C(=O)Nc1cc(S(=O)(=O)N2CCOCC2)ccc1N1CCCCC1 (configuration not stated),21.5,47.7*,.,-0.6,4.1,2.8,43.5*,3.2,Fluor interf inh=>100
COc1ccc(C(=O)OCC(=O)c2c(N)n(C)c(=O)n(C)c2=O)cc1OC,2.8,-5.6,20.6,0.3,0.4,0.3,.,.,
O=C(NCc1cccs1)c1cccc(S(=O)(=O)N2CCCCC2)c1,9.4,54.8*,4.8,2.3,0.1,3.6,14.7,5.2,
COc1ccc(NS(=O)(=O)c2ccc(OC)c(OC)c2)cc1OC,1.5,-3.5,9.6,2.2,-1.0,2.9,.,.,
O=C(c1ccc2nc(-c3ccco3)c(-c3ccco3)nc2c1)N1CCN(c2ccccc2)CC1,-23.0,40.2*,73.2*,14.2,-10.1,-4.5,30.2,14.4,
O=C(NCc1nnc(SCC(=O)N2CCOCC2)o1)c1ccccc1,.,.,.,.,.,3.5,.,.,
COc1cc(NC(=O)COc2cc(C)cc3oc(=O)cc(C)c23)cc(OC)c1OC,.,.,.,.,.,-2.6,.,.,
CCCc1cc(=O)oc2cc(OCC(=O)NCC3CCC(C(=O)O)CC3)ccc12 (configuration not stated),2.8,-8.9,-8.7,-2.4,0.4,-1.6,.,.,
O=C(NCc1ccccc1CN1CCOCC1)c1ccc(-n2cccn2)cc1,6.7,-2.4,.,.,-3.6,-1.4,.,.,
O=C(O)c1ccc(NC2=C(N3CCOCC3)C(=O)c3ccccc3C2=O)cc1,-22.1,67.9*,3.2,46.4*,-17.2,-1.4,50.6*,-0.7,Fluor interf inh=>100
C=CCN(CC=C)C(=S)Nc1ccc2nsnc2c1,6.1,96.0*,87.2,42.0*,-12.5,4.3,9.3,-5.3,
COc1cccc2cc(CC(=O)c3ccccc3)c(=O)oc12,8.2,1.8,2.3,0.4,-0.3,2.4,.,.,
O=C(Cn1nc(-c2ccccc2Cl)ccc1=O)Nc1ccc(Br)cc1,-13.3,15.1,0.3,2.1,-4.1,-4.1,.,.,
O=C1c2ccccc2-c2nnc(-c3ccc(F)cc3)cc21,-56.1,78.2*,5.8,9.6,4.6,4.2,9.1,2.3,
CCn1c2ccccc2c2nnc(SCC(=O)c3c(N)n(C)c(=O)n(C)c3=O)nc21,-5.6,54.0*,13.6,-1.1,-0.8,0.1,12.2,8.5,
SMILES,UBC13 inh,Apaf-1 inh,UBC9 SUMO inh,GSTO1 counter,PAD4 FP inh,Rin1-Abl PPI inh,Apaf-1 inh conf2,Rh110 quench,others
CC(=O)OCCN1C(=O)c2ccc(-c3nc4ccccc4c(=O)o3)cc2C1=O,4.9,-16.3,.,5.4,-0.9,-3.5,.,.,
COc1ccc2c(c1)Cc1sc(NC(=O)c3ccccc3)nc1-2,-13.9,83.5*,92.6,2.0,-6.0,0.8,60.2*,6.3,Fluor interf inh=>100
CC(C)NC(=O)C1(C)CCN1C(=O)c1ccc2c(c1)OCO2 (configuration not stated),.,.,.,.,.,-1.2,.,.,
O=C(NC(c1ccc(Cl)cc1)c1cc(Cl)c2cccnc2c1O)c1cccnc1 (configuration not stated),.,.,-11.7,-0.2,1.5,3.1,.,.,
COc1ccc(-c2ccc(C(=O)Nc3ccc4c(c3)OCO4)c3occc23)c(C)c1,.,.,.,.,.,-2.0,.,.,
COc1ccc(Br)cc1-c1noc(-c2ccccc2F)n1,-10.3,4.4,6.4,2.8,-1.1,0.0,.,.,
O=C(CCn1c2c(c3ccccc31)CCCC2)NNC(=O)c1ccc([N+](=O)[O-])cc1,3.5,80.9*,3.6,3.2,2.5,-2.0,85.2*,6.9,Fluor interf inh=>100
O=C(CCn1c2c(c3ccccc31)CCCC2)NNC(=O)c1ccc(Cl)c([N+](=O)[O-])c1,-8.0,88.6*,5.9,-1.6,-3.7,0.5,87.1*,7.8,Fluor interf inh=>100
CCc1ccccc1OCC(=O)Nc1ccc(N2CCCC2)cc1C,-0.3,42.7*,.,.,.,-2.3,25.6,3.9,
Cc1c(O)c(CN(C)C)cc2c1oc(=O)c1ccccc12,25.9,-14.7,6.1,1.6,-3.0,-3.1,.,.,
CC(=O)C(C(C)=O)C1(O)C(=O)c2ccccc2C1=O,-13.6,86.0*,94.4*,74.8*,-11.7,23.2*,87.4*,-2.1,Fluor interf inh=>100;Rin1 Abl conf=18.7*;GFP quencher=0.1;GFP quench dose=>67.6

# Screening results: PubChem, several laboratories
